Experimental data reported in ChEMBL document CHEMBL3616378 (J Med Chem, 2015).

How the values were obtained:
[1] = Metabolic stability of the compound in rat hepatocytes assessed as loss of compound at 2 uM; assay type: ADME, cell-based, Hepatocyte; conditions: read-out: Drug degradation
Procedure, shortened: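 Hepatocytes from mouse, rat, dog and human; compound tested at 2 µM; percent loss of parent compound measured.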

[2] = AUC (0 to 24 hrs) in Sprague-Dawley rat at 5 mg/kg, po; assay type: ADME, organism-based; set-up: time < 24 hr, dose 5 mg/kg, route oral; conditions: in vivo
Procedure, shortened: (§1)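 Fasted male Sprague–Dawley rats (~250 g) received a single dose of compound dissolved in water and adjusted to pH 7–7.5 with NaOH, given iv, by oral gavage or ip. Serial blood samples (11–12 per rat) were drawn from a jugular vein catheter into EDTA and kept frozen. Plasma was mixed with methanol:water (1:1) containing an analogue internal standard for analysis. Mean plasma parameters are reported.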

[3] = AUC (0 to 24 hrs) in Sprague-Dawley rat at 1 mg/kg, ip; assay type: ADME, organism-based; set-up: dose 1 mg/kg, time < 24 hr, route intraperitoneal; conditions: in vivo; procedure, shortened: as §1
[4] = Cmax in Sprague-Dawley rat at 1 mg/kg, ip; assay type: ADME, organism-based; set-up: dose 1 mg/kg, route intraperitoneal; conditions: in vivo; procedure, shortened: as §1
[5] = Cmax in Sprague-Dawley rat at 3 mg/kg, ip; assay type: ADME, organism-based; set-up: dose 3 mg/kg, route intraperitoneal; conditions: in vivo; procedure, shortened: as §1
[6] = Tmax in Sprague-Dawley rat at 10 mg/kg, ip; assay type: ADME, organism-based; conditions: in vivo
Procedure, shortened: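 Compound dissolved in water, pH adjusted to 7–7.5 with NaOH; single dose to fasted male Sprague–Dawley rats (~250 g) by oral gavage, intravenous or intraperitoneal route. Serial blood (11–12 samples per rat) from jugular vein catheter into EDTA tubes, centrifuged, frozen; 25 µL plasma mixed with methanol:water (1:1) containing analogue internal standard.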

[7] = Plasma concentration in Sprague-Dawley rat at 1 mg/kg, ip after 0.5 hrs; assay type: ADME, organism-based
Procedure, shortened: (§2)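 Separate experiment: single ip doses of 1, 3 and 10 mg/kg to rats, compound in water adjusted to pH 7–7.5 with NaOH; plasma (with csf) sampled at 0.5, 1 and 4 h; mean plasma concentrations ± SEM reported.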

[8] = Plasma concentration in Sprague-Dawley rat at 10 mg/kg, ip after 0.5 hrs; assay type: ADME, organism-based; procedure, shortened: as §2
[9] = target: Metabotropic glutamate receptor 3 (Homo sapiens, UniProt Q14832); assay: Displacement of [3H]-459477 from human recombinant mGlu3 receptor expressed in AV12 cells after 90 mins by liquid scintillation counting; assay type: cell-based
[10] = Plasma concentration in Sprague-Dawley rat at 3 mg/kg, ip after 4 hrs; assay type: ADME, organism-based; procedure, shortened: as §2
[11] = target: Metabotropic glutamate receptor 1 (Homo sapiens, UniProt Q13255); assay: Antagonist activity at human recombinant mGlu1 receptor expressed in AV12 cells assessed as inhibition of glutamate-stimulated Ca2+ mobilization after 1 hr by FLIPR assay; assay type: functional, cell-based
[12] = target: Metabotropic glutamate receptor 4 (Homo sapiens, UniProt Q14833); assay: Antagonist activity at human recombinant mGlu4 receptor expressed in AV12 cells assessed as inhibition of glutamate-stimulated Ca2+ mobilization after 1 hr by FLIPR assay; assay type: functional, cell-based
[13] = target: Metabotropic glutamate receptor 5 (Homo sapiens, UniProt P41594); assay: Antagonist activity at human recombinant mGlu5 receptor expressed in AV12 cells assessed as inhibition of glutamate-stimulated Ca2+ mobilization after 1 hr by FLIPR assay; assay type: functional, cell-based
Rattus norvegicus = species on record: Rattus norvegicus; assay: Toxicity in Sprague-Dawley rat assessed as impairment of neuromuscular coordination at 300 nM of cerebrospinal fluid concentration by rotarod test; assay type: organism-based; conditions: in vivo, 0.3 µM

Sequence of Metabotropic glutamate receptor 3 (Q14832 whole entry): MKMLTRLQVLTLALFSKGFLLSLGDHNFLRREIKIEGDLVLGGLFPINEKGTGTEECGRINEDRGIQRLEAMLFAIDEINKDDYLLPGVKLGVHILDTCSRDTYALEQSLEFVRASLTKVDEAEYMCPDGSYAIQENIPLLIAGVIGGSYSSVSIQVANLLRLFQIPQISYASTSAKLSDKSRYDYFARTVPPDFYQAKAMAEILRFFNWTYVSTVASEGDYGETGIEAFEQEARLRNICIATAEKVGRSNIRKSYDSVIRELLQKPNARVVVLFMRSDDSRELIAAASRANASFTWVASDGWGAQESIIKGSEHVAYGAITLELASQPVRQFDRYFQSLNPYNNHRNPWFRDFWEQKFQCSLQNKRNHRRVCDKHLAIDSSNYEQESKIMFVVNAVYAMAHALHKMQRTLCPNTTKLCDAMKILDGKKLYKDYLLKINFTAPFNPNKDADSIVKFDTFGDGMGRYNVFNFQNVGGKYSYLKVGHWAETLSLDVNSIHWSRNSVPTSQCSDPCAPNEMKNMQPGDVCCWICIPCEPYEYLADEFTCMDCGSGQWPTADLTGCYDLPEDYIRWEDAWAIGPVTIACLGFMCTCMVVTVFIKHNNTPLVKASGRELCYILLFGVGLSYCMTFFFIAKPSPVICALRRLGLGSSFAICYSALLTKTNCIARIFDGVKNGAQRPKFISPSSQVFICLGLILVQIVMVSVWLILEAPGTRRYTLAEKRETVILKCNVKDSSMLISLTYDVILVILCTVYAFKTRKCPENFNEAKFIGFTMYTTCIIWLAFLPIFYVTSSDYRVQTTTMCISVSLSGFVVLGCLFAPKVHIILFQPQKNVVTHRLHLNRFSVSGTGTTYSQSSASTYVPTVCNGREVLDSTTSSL
Sequence of Metabotropic glutamate receptor 4 (Q14833 whole entry): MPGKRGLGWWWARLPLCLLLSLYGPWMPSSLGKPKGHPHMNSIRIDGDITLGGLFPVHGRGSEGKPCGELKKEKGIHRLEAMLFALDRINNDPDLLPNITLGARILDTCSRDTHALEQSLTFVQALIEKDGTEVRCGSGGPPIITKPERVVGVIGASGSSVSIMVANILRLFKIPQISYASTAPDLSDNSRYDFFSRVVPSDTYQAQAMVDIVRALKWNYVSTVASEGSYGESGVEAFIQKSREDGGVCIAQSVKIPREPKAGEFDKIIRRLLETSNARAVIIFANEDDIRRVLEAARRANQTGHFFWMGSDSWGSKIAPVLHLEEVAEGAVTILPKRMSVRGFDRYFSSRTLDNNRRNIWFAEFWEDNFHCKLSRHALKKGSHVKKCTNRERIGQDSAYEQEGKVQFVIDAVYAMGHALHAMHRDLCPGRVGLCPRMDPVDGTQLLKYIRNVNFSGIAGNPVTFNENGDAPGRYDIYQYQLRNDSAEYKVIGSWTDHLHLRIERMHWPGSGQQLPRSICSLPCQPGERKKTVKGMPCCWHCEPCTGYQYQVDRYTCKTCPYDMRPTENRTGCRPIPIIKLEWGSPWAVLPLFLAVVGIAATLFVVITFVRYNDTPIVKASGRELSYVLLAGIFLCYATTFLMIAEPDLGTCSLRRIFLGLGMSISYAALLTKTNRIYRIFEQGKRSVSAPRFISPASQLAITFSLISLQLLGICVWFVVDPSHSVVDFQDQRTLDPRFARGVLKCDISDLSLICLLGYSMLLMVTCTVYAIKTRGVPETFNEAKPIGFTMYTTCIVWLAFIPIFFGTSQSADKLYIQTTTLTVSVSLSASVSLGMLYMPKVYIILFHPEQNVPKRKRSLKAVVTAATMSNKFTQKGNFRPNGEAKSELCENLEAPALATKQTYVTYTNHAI
Sequence of Metabotropic glutamate receptor 5 (P41594 whole entry): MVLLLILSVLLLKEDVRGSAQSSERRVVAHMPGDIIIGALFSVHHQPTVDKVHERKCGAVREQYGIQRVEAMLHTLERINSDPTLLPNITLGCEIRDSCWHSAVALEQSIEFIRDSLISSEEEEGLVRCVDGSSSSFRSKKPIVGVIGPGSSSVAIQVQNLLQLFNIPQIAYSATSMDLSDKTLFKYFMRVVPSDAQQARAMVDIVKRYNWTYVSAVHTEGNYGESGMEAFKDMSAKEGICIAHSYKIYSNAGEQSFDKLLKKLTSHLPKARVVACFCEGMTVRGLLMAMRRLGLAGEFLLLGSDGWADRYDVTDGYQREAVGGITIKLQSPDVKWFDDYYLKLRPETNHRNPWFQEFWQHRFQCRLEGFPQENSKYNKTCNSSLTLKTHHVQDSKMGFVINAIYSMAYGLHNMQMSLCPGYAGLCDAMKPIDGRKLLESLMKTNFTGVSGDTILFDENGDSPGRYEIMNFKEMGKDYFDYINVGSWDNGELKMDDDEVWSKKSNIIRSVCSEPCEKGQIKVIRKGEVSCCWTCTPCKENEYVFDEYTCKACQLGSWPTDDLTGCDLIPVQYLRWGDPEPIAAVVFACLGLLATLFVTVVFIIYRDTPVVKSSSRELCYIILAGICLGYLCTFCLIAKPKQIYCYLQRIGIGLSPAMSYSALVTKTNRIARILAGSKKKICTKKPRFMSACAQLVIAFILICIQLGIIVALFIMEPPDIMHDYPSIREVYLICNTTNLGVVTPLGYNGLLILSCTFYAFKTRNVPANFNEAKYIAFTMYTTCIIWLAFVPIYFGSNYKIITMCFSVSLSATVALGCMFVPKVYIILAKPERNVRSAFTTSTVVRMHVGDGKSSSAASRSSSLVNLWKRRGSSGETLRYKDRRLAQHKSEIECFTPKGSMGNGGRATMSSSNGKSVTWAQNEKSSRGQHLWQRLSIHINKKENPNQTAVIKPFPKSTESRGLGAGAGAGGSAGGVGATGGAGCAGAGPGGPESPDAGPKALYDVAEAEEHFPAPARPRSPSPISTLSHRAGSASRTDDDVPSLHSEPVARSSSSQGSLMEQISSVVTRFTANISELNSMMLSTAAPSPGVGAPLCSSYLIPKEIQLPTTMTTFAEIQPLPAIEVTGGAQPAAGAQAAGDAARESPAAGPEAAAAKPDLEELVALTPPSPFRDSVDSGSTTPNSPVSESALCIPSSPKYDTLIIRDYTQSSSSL
Sequence of Metabotropic glutamate receptor 1 (Q13255 whole entry): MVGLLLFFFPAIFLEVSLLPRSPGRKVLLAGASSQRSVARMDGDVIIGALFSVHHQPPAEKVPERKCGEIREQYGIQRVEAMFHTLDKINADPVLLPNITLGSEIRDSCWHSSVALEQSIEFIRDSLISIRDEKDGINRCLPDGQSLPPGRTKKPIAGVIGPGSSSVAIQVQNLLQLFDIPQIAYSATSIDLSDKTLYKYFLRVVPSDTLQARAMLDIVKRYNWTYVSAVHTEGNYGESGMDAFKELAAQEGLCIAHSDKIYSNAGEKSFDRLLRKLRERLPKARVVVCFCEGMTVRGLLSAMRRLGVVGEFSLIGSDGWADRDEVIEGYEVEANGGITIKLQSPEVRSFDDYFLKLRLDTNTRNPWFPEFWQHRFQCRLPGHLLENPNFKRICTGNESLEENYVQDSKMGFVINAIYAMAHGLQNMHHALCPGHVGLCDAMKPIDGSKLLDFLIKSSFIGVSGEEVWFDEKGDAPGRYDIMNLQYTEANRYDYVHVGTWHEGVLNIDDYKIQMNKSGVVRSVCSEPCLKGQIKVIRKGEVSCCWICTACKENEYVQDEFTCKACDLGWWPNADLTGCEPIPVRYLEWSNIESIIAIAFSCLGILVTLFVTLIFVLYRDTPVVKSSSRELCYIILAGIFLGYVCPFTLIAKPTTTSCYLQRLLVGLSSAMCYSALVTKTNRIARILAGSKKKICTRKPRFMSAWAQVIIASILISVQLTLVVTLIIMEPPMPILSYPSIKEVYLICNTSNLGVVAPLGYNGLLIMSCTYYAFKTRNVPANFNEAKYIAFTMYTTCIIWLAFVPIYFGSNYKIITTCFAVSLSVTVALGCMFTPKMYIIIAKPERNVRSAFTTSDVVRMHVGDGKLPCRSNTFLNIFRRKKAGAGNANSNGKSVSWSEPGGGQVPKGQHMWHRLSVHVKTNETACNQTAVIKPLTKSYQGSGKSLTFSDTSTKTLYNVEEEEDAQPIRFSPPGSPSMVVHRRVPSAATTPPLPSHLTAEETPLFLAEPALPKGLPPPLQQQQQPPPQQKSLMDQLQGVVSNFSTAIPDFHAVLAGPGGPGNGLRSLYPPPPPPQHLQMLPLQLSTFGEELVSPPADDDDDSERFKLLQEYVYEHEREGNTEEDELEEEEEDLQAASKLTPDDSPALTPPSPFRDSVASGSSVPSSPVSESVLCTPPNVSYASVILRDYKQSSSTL

metabolised at 2 µM [1]: < 10%
AUC(0-t) at 24 h [2]: 1.01 µM·h
AUC(0-t) at 24 h [3]: 6.01 µM·h
Cmax [4]: 4.92 µM
Cmax [5]: 8.05 µM
Tmax [6]: 30 min
concentration at 0.5 h [7]: 6 µM
concentration at 0.5 h [8]: 40.1 µM
Ki [9]: 0.156 µM
concentration at 4 h [10]: 0.7 µM
IC50 [11]: > 12.5 µM
IC50 [12]: > 12.5 µM
IC50 [13]: > 12.5 µM
Structure (SMILES): N[C@@]1(C(=O)O)C[C@@H](Sc2nc[nH]n2)[C@H]2[C@H](C(=O)O)[C@H]21
Activity (Rattus norvegicus): Toxic
